Columns and labels:
[1] = molecular target: T1, Tyrosine-protein phosphatase non-receptor type 1 (Homo sapiens, UniProt P18031); assay: Compound was evaluated for the inhibition constant against Protein-tyrosine phosphatase (PTP1B )
T1 sequence (P18031 whole entry): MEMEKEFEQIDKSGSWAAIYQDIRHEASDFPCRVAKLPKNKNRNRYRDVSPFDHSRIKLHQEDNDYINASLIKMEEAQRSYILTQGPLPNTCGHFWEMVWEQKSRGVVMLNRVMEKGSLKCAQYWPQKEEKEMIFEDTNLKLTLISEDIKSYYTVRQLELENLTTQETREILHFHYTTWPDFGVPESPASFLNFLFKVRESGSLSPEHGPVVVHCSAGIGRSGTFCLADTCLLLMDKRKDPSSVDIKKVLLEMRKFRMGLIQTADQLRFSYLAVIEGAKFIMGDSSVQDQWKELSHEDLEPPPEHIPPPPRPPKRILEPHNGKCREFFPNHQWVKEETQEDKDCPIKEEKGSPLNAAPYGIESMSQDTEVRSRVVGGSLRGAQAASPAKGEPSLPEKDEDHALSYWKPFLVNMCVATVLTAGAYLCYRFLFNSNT
Method in brief: (§1)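 pNPP hydrolysis in pH 7.0 buffer of 50 mM 3,3-dimethylglutarate, 1 mM EDTA, ionic strength 0.15 M with NaCl. Reaction started with enzyme and stopped after 2–3 min with 1 N NaOH. Nonenzymatic substrate hydrolysis subtracted via an enzyme-free control. Initial rates taken at eight pNPP levels (0.2–5 Km) at each of three fixed inhibitor concentrations to obtain the inhibition constant.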

[2] = molecular target: Dual specificity protein phosphatase 3 (Homo sapiens, UniProt P51452); assay: Compound was evaluated for the inhibition constant against dual specificity phosphatase VHR; method in brief: as §1
Chain of Dual specificity protein phosphatase 3 (P51452 whole entry): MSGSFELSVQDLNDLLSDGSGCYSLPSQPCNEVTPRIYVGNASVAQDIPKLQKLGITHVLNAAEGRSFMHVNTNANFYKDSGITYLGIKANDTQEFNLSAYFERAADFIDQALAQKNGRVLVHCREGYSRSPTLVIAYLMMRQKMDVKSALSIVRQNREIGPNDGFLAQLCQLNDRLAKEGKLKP

Structure (SMILES)	Ki [1] [µM]	Ki [2] [µM]
O=P(O)(O)COc1ccc(Cc2ccc(O)cc2)cc1	47	1300
O=C(O)Cc1ccc(OCP(=O)(O)O)cc1	1100	2600
O=P(O)(O)COc1ccc2ccccc2c1	1300	5700
O=P(O)(O)COc1ccccc1 [PHENOXYMETHYLPHOSPHONATE]	3300	26000

Next, values leading:

Ki [1] [µM]	Ki [2] [µM]	Structure (SMILES)
410	570	O=P(O)(O)COc1cccc2c1ccc1ccccc12
1300	4800	O=P(O)(O)COc1cccc2ccccc12

— ChEMBL document CHEMBL1133075, “Synthesis and characterization of a novel class of protein tyrosine phosphatase inhibitors” (Bioorg Med Chem Lett, 2000)
